Test results published in ChEMBL document CHEMBL4513216, “Probing the Open Global Health Chemical Diversity Library for Multistage-Active Starting Points for Next-Generation Antimalarials” (ACS Infect Dis, 2020).

Experiment: Toxicity liver stage against HepG2, at 10uM
Type: cell-based
Design: test concentration 10 uM, cell line HepG2-A16-CD81EGFP
Conditions: human, HepG2-A16-CD81EGFP cells; read-out: INHIBITION
Procedure, shortened: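 Uninfected HepG2-A16-CD81EGFP cells, 3 × 10^3 per well, 1536-well, plated on prespotted compound at 10 μM final, parasite-free screening media added to match infected plates; puromycin 10 μM positive, DMSO 0.5% negative; run in parallel with 48 h PbLuc assay at 37 °C, 5% CO2; viability by CellTiter-Glo luminescence, normalized to controls.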

SMILES	cytotoxicity at 10 µM [%]
CSc1ccc(C(=O)C2CCCN(C(=O)Cn3cnnn3)C2)cc1 (stereo not given)	-1.57
CC(=O)NC[C@H]1OC[C@@H](NC2CCC(F)(F)CC2)[C@@H]1O	-8.57
COc1ccc2c(c1)nc1n2[C@@H](CNCc2cnn(C)c2)COC1	-6.8
CC(=O)N1N=C(c2cccs2)OC1C(=O)Nc1ccc(C(C)C)cc1 (stereo not given)	-12.7
CCN(CC)CCNC(=O)CCc1c(C)nn(-c2ccccc2Br)c1C	10.6
O=c1c(NCCOCCO)c(N2CCN(c3ccccc3)CC2)c1=O	-5.64
Cn1ccc2c(NC(=O)Cn3ncc4c(c3=O)CCCCC4)cccc21	3.89
O=C1CCC(c2ccc(Cl)cc2)=NN1CN1CCSCC1	34.4
Cn1cccc1CN(C(=O)Cc1cccs1)C1CC1	7.53
COc1ccc(S(=O)(=O)NCC(O)c2sccc2C)cc1C (stereo not given)	1.69
Cn1cc(C(=O)NCC(Cc2cccc(F)c2)N2CCCCC2=O)nn1 (stereo not given)	-1.13
Cc1cccc(NC(=O)C2CSc3ncc(C)c(=O)n3C2)n1 (stereo not given)	0.0115
CCOCC1COCCC12CCN(C(=O)C1=CCCCC1)CC2 (stereo not given)	-3.09
CC1N(C)C(=O)COC12CCN(C(=O)CCc1ccccc1)CC2 (stereo not given)	0.227
CCc1ccc(C(=O)N2C[C@@H]3COC[C@@H](C(=O)NC)[C@@H]3C2)cc1	1.58
Cc1cccc(C(=O)N2CCCn3cnc(CN4CCCC4=O)c3C2)n1	15.7
CCC(=O)N1CCC2(COCc3cnc(NCc4ccco4)nc32)C1 (stereo not given)	-12.9
O=C(NCC1CCCO1)c1nc2c(s1)CCCN2C(=O)C1CC1 (stereo not given)	-0.464
CCCN(CCC)c1ncc(S(=O)(=O)c2cccc(C)c2)c(N)n1	11
COc1cccc(-c2nc(C)c(C(=O)NC(CO)CCSC)s2)c1 (stereo not given)	-7.71
CC(=O)N1CCN(C(=O)c2cc(-n3cnnn3)ccc2Cl)CC1	8.32
NCC1Cn2nnc(-c3cccc(F)c3)c2CO1 (stereo not given)	-12.1

SMILES	cytotoxicity at 10 µM [%]
Cc1cccc(CN2C[C@@H]3COC[C@]3(COc3ccc(C#N)cn3)C2)n1	-21.2
c1ccc(OCC2CC3(CCN(Cc4ccncc4)CC3)CO2)nc1 (stereo not given)	-12.5
O=C(O)Cn1nc(C2CC2)c2c(-c3ccc(F)cc3)ccnc21	-3.32
c1cnc(-c2nn3c(CN4CCCCC4)nnc3s2)cn1	5.31
CCn1nc(C)c(CN(C)S(=O)(=O)c2cnn(C)c2)c1C	5.62
CSCc1cccc(S(=O)(=O)N2CCSCC2)c1	14.3
CC1(C(=O)NCCCOc2ccccc2F)CC(=O)N2C=CC=CC2=N1 (stereo not given)	2.28
Cc1ccc(C2CCCN(S(C)(=O)=O)C2)nc1 (stereo not given)	2.32
CC1CCc2n[nH]c(C(=O)NCCCc3ccco3)c2C1 (stereo not given)	-23.2
Cc1cnc(C2(C)CCN(Cc3csc(C)n3)CC2)s1	-16.1
COCC(=O)N1CC(c2ccnc(Nc3ccc(C)cn3)n2)C1	-30.9
CCC(=O)N1CCC(Cc2ccccc2-c2ccncc2)(C(=O)NC)C1 (stereo not given)	-16
Cc1nc(Nc2nnc(C)s2)cc(C2CCCN2S(C)(=O)=O)n1 (stereo not given)	-11.9
Cc1ncncc1C(=O)N1CCC(O)(CN(C)Cc2ccc(F)cc2)C1 (stereo not given)	-7.16
c1cnc2[nH]c(C3CCNCC3)c(CN3CCOCC3)c2c1	1.82
CCn1cc(CN2CCC(O)(Cn3nc(C)ccc3=O)CC2)cn1	-22.3
OC1(CNc2ccc(F)cc2)CCNCC1	2.4
Cn1nc(C(=O)NC2(c3ccc(Cl)cc3)CCCC2)ccc1=O	-4.47
COc1ccc(CNc2cc(-c3nc(C)no3)ccn2)c(OC)c1	9.07
CC(C)c1nc(C(=O)N2CCc3ccccc3C2C(=O)O)cs1 (stereo not given)	9.63
COc1ccc(CCC(=O)N2CCN(c3nc(C)ns3)CC2)cc1	6.26
NC(=O)NC1CCN(Cc2ccccc2OCC(F)(F)F)CC1	0.451

SMILES	cytotoxicity at 10 µM [%]
COc1ccc(F)cc1C(=O)N1CCn2c(nnc2C(F)(F)F)C1	-7.61
CCc1nnc2n1CCN(C(=O)c1cnc3c(cnn3C(C)C)c1)C2	-7.58
COC(=O)CNC(=O)C(C(C)C)n1cnc2cc(F)c(F)cc21 (stereo not given)	2.76
CC(C)c1nc(C2CCCN(C(=O)CN3CCCNC3=O)C2)no1 (stereo not given)	-4.1
CCc1nc2c(s1)C(N(C)C(C)=O)CCC2 (stereo not given)	-11.6
CC(CNC(=O)N1CCN(c2ncccn2)CC1)Cc1cccs1 (stereo not given)	-7.9
CC(=O)N1CCCN(C(C)C(=O)Nc2ccnn2C(C)C)CC1 (stereo not given)	-6.22
Cc1cn2c(n1)CCC(NC(=O)CCOc1cccc(F)c1)C2 (stereo not given)	-3.42
COc1cccc(S(=O)(=O)NC(=O)c2c(C)noc2C(C)C)c1	-6.83
FC(F)CN1CCC(NCCc2ccc(-n3cccn3)cc2)CC1	14.5
Cc1nnc2n1CCN(C(=O)C(OC1CCCC1)c1ccccc1)C2 (stereo not given)	5.87
CC(C)(C)OC(=O)N1CCCN(c2nnc(C3CC3)s2)CC1	8.05
CS(=O)(=O)N1CCN(CC(=O)Nc2cccc(Cl)c2)CC1	-50.8
O=S(=O)(NC1CCCCC12OCCO2)c1cc(F)cc(F)c1 (stereo not given)	-3.55
CC(C)Cc1nc(CS(=O)(=O)c2ccccc2)no1	9.52
CCc1ccc(C(=O)NC(C)c2ccc(S(C)(=O)=O)c(F)c2)o1 (stereo not given)	17.2
CC(CN1CCOCC1)OC(=O)c1cccc2cn[nH]c12 (stereo not given)	-1.08
CC(C)CSCCCNC(=O)C1CCOCC1	-3.65
Cc1sc(CN)nc1-c1ccccc1	-2.85
COc1ccc(NC(=O)c2ccc[nH]2)c(N2CCN(C(C)=O)CC2)n1	-11.2
O=C(NCCc1ccccn1)NC1CCN(c2ncccn2)CC1	-16.3
Cc1ccc(N2C[C@H]3OCC[C@H]3[C@H](C(=O)NC3CCC3)C2)nn1	-69.9

SMILES	cytotoxicity at 10 µM [%]
COc1cc(N2CC[C@H](O)[C@@H]2Cc2cccnc2)ncn1	-71.8
Cc1cccc(C(Nc2nccc(C)n2)C2CC2)n1 (stereo not given)	-2.67
CC(C)CCN1CCCC(Cn2cc(CCO)nn2)C1 (stereo not given)	-6.02
OC[C@H]1CN(Cc2c(Cl)cncc2Cl)C[C@H]1CN1CCCC1	-127
CCCN1CCC(CC(=O)N2CCC(C(O)c3nccn3C)CC2)CC1 (stereo not given)	-1.13
Cc1cc(CN2CCC(CNC(=O)c3noc4c3CCCC4)C2)[nH]n1 (stereo not given)	-142
COc1cccc([C@@H](C)n2ccnc2-c2cc3n(n2)CCNC3)c1	3.09
Cc1cccc2cc(CN3CCC(N4CCOCC4)CC3)c(=O)[nH]c12	-12
O=C(NC1CCCNC1=O)c1ccc2nc(-c3ccc(F)cc3)cn2c1 (stereo not given)	8.8
CCN(Cc1cnn(C)c1)C[C@H]1CC[C@@H](Cc2ccc(C#N)cc2)O1	5.78
Cc1nn2c(NCC(N)=O)cc(-c3ccccc3)nc2c1C	-10.5
Cc1ccc(N2C[C@H](O)[C@@H](N3CCN(c4ccccn4)CC3)C2)nn1	-0.442
CC(C)(C(=O)NCC1CCN(Cc2cccnc2)C1)c1ccccc1 (stereo not given)	-1.66
CCN1CC(C(=O)N2CCN(CCn3cccc3)CC2)CCC1=O (stereo not given)	1.87
Cc1nc(CCCNC(=O)[C@H]2CNC[C@@H](C(=O)N3CCCC3)C2)sc1C	-132
Cc1ccc(C2(CN(C)Cc3sccc3C)CCNCC2)nc1	8.15
CCCc1cc(N2CCC(NCC3(O)CCCCC3)CC2)nc(C)n1	-2.48
CC[C@@]1(O)CCN(C(=O)CN(C)Cc2ccc(F)cc2)C[C@H]1O	3.38
COc1cccc2c1OCC(Cc1ccc(N)nc1C)C2 (stereo not given)	3.29
CCc1nnc(CNC(=O)CCC2CCCCN2C)s1 (stereo not given)	-147
COc1ccccc1N1CCN(C(=O)CCn2ccnc2C)CC1(C)C	-26.7
CC(O)CN1CCc2onc(C(c3ccccc3)c3ccccc3)c2C1 (stereo not given)	-1.49

SMILES	cytotoxicity at 10 µM [%]
O=C(CC1CCc2ccccc21)N1CCC(O)(c2cccnc2)CC1 (stereo not given)	7.19
Cc1cnn(CCNCc2ccc(C#N)cc2)c1	-10.7
Cc1nc(C)n(C2CCCN(C(=O)c3ccc(F)c(F)c3)C2)n1 (stereo not given)	-11.9
Cc1nc(CN2CCN(C(C)c3nc(C(C)C)no3)CC2)oc1C (stereo not given)	-9.16
Cc1cc2n(n1)CC(CNCc1ccc(-n3cccn3)cc1)CN2 (stereo not given)	-2.95
O=C1COc2ccc(C(=O)NS(=O)(=O)c3ccc(F)cc3F)cc2N1	-4.72
CC(C)C(=O)NC1CCN(Cc2cccc3c2OCCO3)CC1	-0.818
CCC(C)NC(=O)NCCCn1nc2ccccn2c1=O (stereo not given)	-8.08
N#Cc1ccccc1OCCN1CCCCC1Cn1cncn1 (stereo not given)	-6.04
Cc1nc[nH]c1CN(Cc1ccccc1)C1CC(C)(C)NC(C)(C)C1	0.968
Cc1nc(CN2CCCC3(CCN(c4cnn(C)c4)C3=O)C2)cs1 (stereo not given)	3.16
CC1c2ncc(CNC(=O)C3CC3)n2CCN1Cc1ccncc1 (stereo not given)	-5.72
c1coc(CN2CCO[C@H]3[C@@H](OCC4CC4)CC[C@@H]32)c1	6.68
CCOCC1c2c(cnn2CC2CC2)CCN1C(=O)c1ccncn1 (stereo not given)	-118
CC(C)CN1CCN(C)C2(CCN(Cc3ccsc3)CC2)C1=O	4.08
COCCN1CC[C@@H](O)[C@@H]1Cc1ccccc1	3.67
CC(C)N1Cc2c(C(=O)N3CCOCC3)nn(C)c2C1	0.0756
CC(C)CN1CCC2(CC1)CC(NS(C)(=O)=O)c1ccccc1O2 (stereo not given)	-4.44
N#Cc1ccccc1CN1C[C@H]2CC[C@@H](C1)N(Cc1cscn1)C2=O	-8.42
O=C(CCN1C[C@@H]2CC[C@H]1CN(c1ncccn1)C2)NCc1ccco1	-1.18
COc1nccnc1N1C[C@H]2CC[C@@H](C1)N(CC=C(C)C)C2=O	1.76
O=C(c1ccccn1)N1C[C@H]2CC[C@@H](C1)N(C(=O)CCC(F)(F)F)C2	4.37
